What all share (format): functional
For assay [1], the system named is Streptococcus pasteurianus. Briefly: Antibacterial activity against high-level gentamicin resistant Streptococcus pasteurianus SB41 isolate carrying transposon-borne resistance gene [aac(6')Ie-aph(2'')Ia] by agar dilution method. An outline of the steps:
(§1)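 MIC by agar dilution following CLSI guidelines; test organisms were clinical S. bovis/S. pasteurianus isolates recovered from blood cultures.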

Assay [2] concerns Streptococcus pasteurianus. Briefly: Antibacterial activity against high-level gentamicin resistant Streptococcus pasteurianus SB10 isolate carrying transposon-borne resistance gene [aac(6')Ie-aph(2'')Ia] by agar dilution method. In outline: as §1
(In general: In agar dilution, organisms are placed on agar that contains the substance at set levels.)

In assay [3] the test system is Streptococcus pasteurianus. Kind of assay: Antibacterial activity against high-level gentamicin resistant Streptococcus pasteurianus SB28 isolate carrying transposon-borne resistance gene [aac(6')Ie-aph(2'')Ia] by agar dilution method. In outline:
as §1

A further assay deals with Streptococcus equinus. Briefly: Antibacterial activity against Streptococcus bovis ATCC 33317 by agar dilution method. In outline:
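MIC read by agar dilution against S. bovis/S. pasteurianus, run to CLSI guidelines.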

Assay [4] has as its system Streptococcus pasteurianus. Briefly: Antibacterial activity against high-level gentamicin resistant Streptococcus pasteurianus SB30 isolate carrying transposon-borne resistance gene [aac(6')Ie-aph(2'')Ia] by agar dilution method. An outline of the steps: as §1
In another assay the test system is Enterococcus faecalis. Briefly: Antimicrobial activity against Enterococcus faecalis ATCC 29212 by agar dilution method.
The subject of assay [5] is Streptococcus pasteurianus. Kind of assay: Antibacterial activity against high-level gentamicin resistant Streptococcus pasteurianus SB34 isolate carrying transposon-borne resistance gene [aac(6')Ie-aph(2'')Ia] by agar dilution method. In outline:
as §1

For assay [6], the system named is Streptococcus pasteurianus. Kind of assay: Antibacterial activity against high-level gentamicin resistant Streptococcus pasteurianus SB40 isolate carrying transposon-borne resistance gene [aac(6')Ie-aph(2'')Ia] by agar dilution method. An outline of the steps: as §1
In assay [7] the test system is Streptococcus pasteurianus. Kind of assay: Antibacterial activity against high-level gentamicin resistant Streptococcus pasteurianus SB33 isolate carrying transposon-borne resistance gene [aac(6')Ie-aph(2'')Ia] by agar dilution method. An outline of the steps:
as §1

Here are results for eight compounds from ChEMBL document CHEMBL1150781, “High-level gentamicin resistance mediated by a Tn4001-like transposon in seven nonclonal hospital isolates of Streptococcus pasteurianus” (2007).

In brackets after ≈: the same amount, converted by molar mass.

As for `NCC[C@H](O)C(=O)N[C@@H]1C[C@H](N)[C@@H](O[C@H]2O[C@H](CN)[C@@H](O)[C@H](O)[C@H]2O)[C@H](O)[C@H]1O[C@H]1O[C@H](CO)[C@@H](O)[C@H](N)[C@H]1O` [AMIKACIN], the MIC in assay [1] was 32 µg/mL (≈ 54.6 µM); in assay [2] it was 64 µg/mL (≈ 109 µM); in [3], 512 µg/mL (≈ 874 µM); against Streptococcus equinus, 64 µg/mL (≈ 109 µM); in assay [4], 128 µg/mL (≈ 219 µM); with Enterococcus faecalis it was 64 µg/mL (≈ 109 µM). Moreover, the MIC in assay [5], in assay [6] and in [7] was 32 µg/mL (≈ 54.6 µM) throughout.

`CCC[C@@H]1C[C@@H](C(=O)N[C@@H]([C@H]2O[C@H](SC)[C@H](O)[C@@H](O)[C@H]2O)[C@H](C)Cl)N(C)C1` [CLINDAMYCIN]: the MIC is 512 µg/mL (≈ 1200 µM) in assay [1]; 256 µg/mL (≈ 602 µM) in [2]; 16 µg/mL (≈ 37.6 µM) in [3]; below 0.03 µg/mL in the assay on Streptococcus equinus; 0.5 µg/mL (≈ 1.18 µM) in assay [4]; 4 µg/mL (≈ 9.41 µM) with Enterococcus faecalis. The MIC in assay [5] was determined as 128 µg/mL (≈ 301 µM); in [6], 512 µg/mL (≈ 1200 µM); in assay [7] it was 512 µg/mL (≈ 1200 µM).

Turning to `CC[C@H]1OC(=O)[C@H](C)[C@@H](O[C@H]2C[C@@](C)(OC)[C@@H](O)[C@H](C)O2)[C@H](C)[C@@H](O[C@@H]2O[C@H](C)C[C@H](N(C)C)[C@H]2O)[C@](C)(O)C[C@@H](C)C(=O)[C@H](C)[C@@H](O)[C@]1(C)O` [ERYTHROMYCIN], the MIC in assay [1] was above 512 µg/mL; in assay [2], above 512 µg/mL; in assay [3] it was above 512 µg/mL; in the assay with Streptococcus equinus, 0.06 µg/mL (≈ 0.0818 µM); in [4] it was above 512 µg/mL; in the assay with Enterococcus faecalis it was 2 µg/mL (≈ 2.73 µM). The MIC in assay [5], in assay [6] and in assay [7] was above 512 µg/mL in each case.

Regarding `NC[C@H]1O[C@H](O[C@H]2[C@H](O)[C@@H](O[C@H]3O[C@H](CO)[C@@H](O)[C@H](N)[C@H]3O)[C@H](N)C[C@@H]2N)[C@H](O)[C@@H](O)[C@@H]1O` [KANAMYCIN], the MIC is above 4100 µg/mL in [1]; above 4100 µg/mL in assay [2]; above 4100 µg/mL in assay [3]; 128 µg/mL (≈ 264 µM) in the assay on Streptococcus equinus; 4100 µg/mL (≈ 8450 µM) in [4]; 16 µg/mL (≈ 33 µM) against Enterococcus faecalis. Moreover, the MIC in [5] was above 4100 µg/mL; in assay [6], above 4100 µg/mL; in [7], 4100 µg/mL (≈ 8450 µM).

On to `CN(C)c1ccc(O)c2c1C[C@H]1C[C@H]3[C@H](N(C)C)C(O)=C(C(N)=O)C(=O)[C@@]3(O)C(O)=C1C2=O` [MINOCYCLINE], for which the MIC in assay [1] was 8 µg/mL (≈ 17.5 µM); in assay [2], 8 µg/mL (≈ 17.5 µM); in assay [3], 16 µg/mL (≈ 35 µM); in [4], 8 µg/mL (≈ 17.5 µM); in assay [5], 0.12 µg/mL (≈ 0.262 µM); in [6], 16 µg/mL (≈ 35 µM). Besides, it took 16 µg/mL (≈ 35 µM) to inhibit growth in assay [7] (MIC).

`CCN[C@@H]1C[C@H](N)[C@@H](O[C@H]2OC(CN)=CC[C@H]2N)[C@H](O)[C@H]1O[C@H]1OC[C@](C)(O)[C@H](NC)[C@H]1O` [NETILMICIN]: the MIC was 8 µg/mL (≈ 16.8 µM) in assay [1]; 64 µg/mL (≈ 135 µM) in assay [2]; 512 µg/mL (≈ 1080 µM) in [3]; 16 µg/mL (≈ 33.6 µM) with Streptococcus equinus; 128 µg/mL (≈ 269 µM) in assay [4]; 4 µg/mL (≈ 8.41 µM) in the assay on Enterococcus faecalis. Further, the MIC in assay [5] amounted to 32 µg/mL (≈ 67.3 µM); in [6] it was 16 µg/mL (≈ 33.6 µM); in [7], 16 µg/mL (≈ 33.6 µM).

In the case of `CN[C@@H]1[C@H](O[C@H]2[C@H](O[C@H]3[C@H](O)[C@@H](O)[C@H](N=C(N)N)[C@@H](O)[C@@H]3N=C(N)N)O[C@@H](C)[C@]2(O)C=O)O[C@@H](CO)[C@H](O)[C@H]1O` [STREPTOMYCIN], the MIC in assay [1] was found to be 32 µg/mL (≈ 55 µM); in assay [2], 32 µg/mL (≈ 55 µM); in assay [3], 64 µg/mL (≈ 110 µM); in the assay on Streptococcus equinus, 64 µg/mL (≈ 110 µM); in [4], 64 µg/mL (≈ 110 µM); against Enterococcus faecalis, 32 µg/mL (≈ 55 µM). Besides, the minimum inhibitory concentration (MIC) in assay [5], in assay [6] and in [7] was 32 µg/mL (≈ 55 µM) throughout.

On to `CN(C)[C@@H]1C(O)=C(C(N)=O)C(=O)[C@@]2(O)C(O)=C3C(=O)c4c(O)cccc4[C@@](C)(O)[C@H]3C[C@@H]12` [TETRACYCLINE], for which the MIC in assay [1] is 256 µg/mL (≈ 576 µM); in assay [2] it was 128 µg/mL (≈ 288 µM); in assay [3], 128 µg/mL (≈ 288 µM); against Streptococcus equinus it was 0.25 µg/mL (≈ 0.563 µM); in assay [4], 128 µg/mL (≈ 288 µM); in the assay with Enterococcus faecalis, 16 µg/mL (≈ 36 µM). For the same compound, the figures for the minimum inhibitory concentration (MIC) in assay [5], in [6] and in assay [7] were 0.25 µg/mL (≈ 0.563 µM), 256 µg/mL (≈ 576 µM) and 256 µg/mL (≈ 576 µM), respectively.

What is called MIC is the lowest concentration found to suppress growth. A higher MIC goes with weaker potency.
